DENV2 CPE: inhibitors of DENV2 cytopathic effect, primary screen, cell-based, plate reader, single concentration | DENV2-infected cells, cytopathic effect rescue | CPE inhibition, % at 9.99 µM | 1.7% of 350,000 active; in the data active = CPE inhibition above about 20%, passing the limit was not always enough; inconclusive = no clear call, values can overlap the other calls; tested in BHK-21 cells;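 also: 0% = median of neutral control wells and 100% = median of positive control wells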
E-selectin induc: E-selectin induction in HUVECs, primary screen, imaging, HUVEC, immunofluorescence imaging, single point; P16581; normalized: neutral wells 0, TNF-alpha wells 100; activation, % at 7.58 µM; 0.37% of 260,000 active; AID 686992, 2013;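 active = mean E-selectin-positive cell signal at least 10% of the positive control, reached in at least 60% of replicates, without over 20% cell loss; inconclusive = no rule given, readout overlaps actives, possibly toxicity-flagged; inactive = the rest, including those meeting only one limit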
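assay system = HUVEC, human umbilical vein endothelial cells | input = 3,000 HUVEC seeded per well | medium = EGM-2 growth medium on 0.1% gelatin-coated wells | dosing = one compound dose added by pin transfer | signal = immunofluorescence imaging | read-out basis = % PE-positive cells | control set = TNF-alpha, DMSO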
Statin myotox sup: suppressors of statin myotoxicity in C2C12 myotubes, primary screen, cell-based, single point, plate reader; AID 602340, 2012; rescue of ATP level, % at 7.49 µM; C2C12 myotubes + simvastatin, ATP luminescence, 48 h; scaled: DMSO 0, geranylgeraniol control 100; 0.78% of 330,000 active;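 active = mean ATP rescue above about 67%, or every replicate alone reaching that limit, limit read from the data, passing the limit was not always enough; inconclusive = no clear call, values can overlap the other calls; inactive = mean under the limit and some replicate under it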;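 also: myotubes were challenged with 10 µM simvastatin during compound exposure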
FGF22 binding: binders of human FGF22 protein, primary screen, FGF22 synaptogenesis inhibitor project, biophysical, thermal shift, single point; Fibroblast growth factor 22 (Homo sapiens), Q9HCT0; recombinant FGF22 thermal shift, SYPRO orange fluorescence; percent of sucrose octasulfate shift, DMSO zero; activity (Tm shift, normalised), % at 9.99 µM; 1.5% of 340,000 active; AID 651658, 2012;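 active = mean Tm shift, scaled 0 neutral to 100 positive control, at about 1.3% or above, every replicate too, limit read from the data; inconclusive = no clear call, values can overlap the other calls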
Target sequence (Q9HCT0 whole entry, looked up): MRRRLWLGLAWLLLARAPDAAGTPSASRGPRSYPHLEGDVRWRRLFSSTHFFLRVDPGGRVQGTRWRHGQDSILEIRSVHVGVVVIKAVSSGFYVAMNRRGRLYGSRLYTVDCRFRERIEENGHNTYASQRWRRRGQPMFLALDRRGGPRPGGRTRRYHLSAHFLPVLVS
PglD DTNB: C. jejuni PglD acetyltransferase inhibitors, primary screen, biochemical, DTNB colorimetric, single point. inhibition, % at 12.5 µM. 0.098% of 360,000 active. UDP-N-acetylbacillosamine N-acetyltransferase PglD (Campylobacter jejuni). AID 602405, 2012. purified PglD enzyme, DTNB colorimetric CoA detection; in the data active = inhibition above about 16%, passing the limit was not always enough; inconclusive = no clear call, values can overlap the other calls
XiGFP reactiv: activators of inactive X chromosome reactivation, primary screen, imaging, XiGFP fibroblasts, GFP high-content imaging, set 2; activation, % at 7.58 µM; 0.055% of 360,000 active; XiGFP mouse fibroblasts, % GFP-positive cells imaging, 3 d; cells co-treated with 5-aza-dC sensitizer; scaled so ellipticine positive control = 100%; AID 743238, 2013;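 active = mean normalized replicate activation at least 10% and every replicate at or above 10%; inconclusive = only one of the two criteria met; inactive = mean below 10% and not all replicates reach 10%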;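 also: 0% = median of on-plate neutral control wells and 100% = ellipticine 6 µM median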
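System: SV40-immortalized XiGFP fibroblast cells, line 68-5-11 / Incubation: 3-day compound exposure, then 15 min fixation at room temperature / Compound: single concentration per compound, delivered by pin transfer / Buffer or medium: DMEM plus 5-aza-dC sensitizer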
An asterisk follows results filed as active; ? = inconclusive; · = no result given; ! = not active in a repeat. Sampled rows, rich in hits. Any-hit rate of the full collection: about 3.3%.

SMILES	DENV2 CPE	E-selectin induc	Statin myotox sup	FGF22 binding	PglD DTNB	XiGFP reactiv
COc1cc(OC)cc(C(=O)N[C@@H](CCSC)c2nc3ccccc3[nH]2)c1	-1	5	·	43*	6	0
CCN1[C@@H]2Cn3c(ccc(C4=CCCCC4)c3=O)[C@H]1[C@@H](C(=O)NCC(F)(F)F)[C@@H]2CO	·	·	·	·	·	0
O=C(NCC[C@@H]1CC[C@H](NC(=O)C2CCC2)[C@H](CO)O1)c1cc(Cl)cc(Cl)c1	8	0	0	0	1	-1
CCOC(=O)C1CCN(c2c(NCc3ccc(C(=O)NCCC(C)C)cc3)c(=O)c2=O)CC1	·	·	6	·	-6	·
Cc1cccn2c(=O)c(C=O)c(N3CCN(c4ccccc4)CC3)nc12	-8	·	·	43*	·	0
Cc1nc(N2CCN(C)CC2)[nH]c(=O)c1Cc1cccc2ccccc12	·	·	5	·	1	·
COc1cccc(S(=O)(=O)Nc2ccc3c(c2)C(=O)N(C)C[C@@H](OC)[C@H](C)CN(C(=O)Cc2cccnc2)[C@@H](C)CO3)c1	1	0	-6	0	1	0
C[C@@H]1CN([C@@H](C)CO)C(=O)Cc2cc(NS(=O)(=O)c3cn(C)cn3)ccc2O[C@@H]1CN(C)C(=O)Nc1ccc2c(c1)OCO2	28*	-2	-26	0	5	0
COc1ccc(NC(=O)CCCC(=O)O)cc1Cl	-3	13	·	43*	·	0
CCOc1ccc(NC(=O)NC(C)CC)cc1 (configuration not stated)	·	0	0	43*	7	0
COc1ccc(S(=O)(=O)N(C)C[C@H]2OCCCC[C@@H](C)Oc3ccc(NC(=O)Nc4cccc5ccccc45)cc3C(=O)N([C@@H](C)CO)C[C@H]2C)cc1	-8	0	·	1.5*	2	0
COc1ccc(S(=O)(=O)N(C)C[C@H]2Oc3ccc(NC(=O)CCCN(C)C)cc3C(=O)N([C@H](C)CO)C[C@@H]2C)cc1	-7	6	5	0	1	0
CCCCc1nc2cc(C(=O)NCc3cn(C)nc3C)ccc2o1	47*	0	·	0	4	0
O=C(Nc1ccc(F)cc1)N1CC(=O)N2[C@H](CO)[C@H](c3ccc(C#Cc4cccnc4)cc3)[C@H]2C1	16	0	·	·	·	0
CCOC(=O)CN(C(=O)CSc1nnc2c(n1)[nH]c1ccc(F)cc12)c1ccccc1	·	·	121*	·	2	·
Cc1cccc(-c2nnc3n2N=C(c2ccccc2Br)CS3)c1	·	·	103*	·	-1	·
O=C(CSc1ncccn1)Nc1ccccc1	·	·	46	·	·	·
S=C(NCc1ccco1)N1CCC(c2nc3ccccc3o2)CC1	-1	60*	·	0	·	0
C[C@H]1CN([C@@H](C)CO)S(=O)(=O)c2ccc(-c3cccc(C#N)c3)cc2O[C@@H]1CN(C)C(=O)C1CC1	?	0	20	0	2	-1
CCCCCn1c(CCC(=O)Oc2ccccc2OC)nc2c1c(=O)[nH]c(=O)n2CCCC	·	·	129*	·	2	·
C[C@@H]1CN([C@H](C)CO)C(=O)c2cc(NC(=O)Nc3cccc4ccccc34)ccc2O[C@@H]1CN(C)C(=O)Nc1ccc2c(c1)OCO2	33*	0	18	0	0	0
C[C@H](CO)N1C[C@H](C)[C@H](CN(C)C(=O)Nc2cccc(F)c2)OCc2cn(nn2)CCCC1=O	-1	0	-6	0	1	0
O=C1CCCc2c1cc(C(=O)Nc1ccc(Br)cn1)c(=O)n2-c1ccccc1	·	·	-1	·	-7	·
Cc1ccc(Cn2c(=O)cc(C(=O)O)c3ccccc32)cc1	-2	·	2	0	-7	·
CC(C)CN(C(=O)c1cc(Cl)nc2ccccc12)c1c(N)n(Cc2ccccc2)c(=O)[nH]c1=O	56*	-2	2	0	4	0
SMILES	DENV2 CPE	E-selectin induc	Statin myotox sup	FGF22 binding	PglD DTNB	XiGFP reactiv
C[C@@H]1CCCCO[C@H](CN(C)S(C)(=O)=O)[C@@H](C)CN([C@@H](C)CO)C(=O)c2cc(NC(=O)C3CCCCC3)ccc2O1	-2	0	17	0	1	-1
Cc1cc(NC(=O)COc2cccc(Oc3ccccc3)c2)no1	·	·	3	·	2	·
CC[C@H](C)[C@H](NC(N)=O)C(=O)Nc1ccc(OC)c(Cl)c1	-3	7	-2	0	-1	0
CCC(C(=O)NC1CCCC1)N(C(=O)Cn1nnc(-c2ccc(OC)c(OC)c2)n1)c1cccc(O)c1 (configuration not stated)	1	1	139*	0	-2	0
COc1ccc2c3c([nH]c2c1)[C@H](CO)N(CC1CC1)CC31CCN(Cc2ccccc2F)CC1	-34	0	·	·	·	0
CCOc1ccc(S(=O)(=O)NCc2csc(C)n2)cc1	·	·	4	·	-1	·
CCCNC(=O)C[C@H]1C[C@@H]2c3cc(NC(=O)Nc4ccccc4F)ccc3O[C@@H]2[C@H](CO)O1	-4	0	4	0	0	0

Assay outcomes: PubChem BioAssay, Broad Institute
